Experiments:
[1] = biological target: T1, Kappa-type opioid receptor (Cavia porcellus, UniProt P41144); test: In vitro radioligand binding assay, for inhibition of [3H]U-69593 binding to Opioid receptor kappa 1, in guinea pig brain membranes, at highest concentration of 8000 nM tested; type: cell membranes
Procedure, shortened: (§1)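 Guinea pig brain membranes were homogenised in ice-cold 10 mM Tris-HCl pH 7.0, centrifuged twice at 30000g, and resuspended in 50 mM Tris-HCl pH 7.4. [3H]U69,593 (2 nM) was incubated 2 h at 25 °C with protease inhibitor cocktail and 1 µg/mL captopril. Nonspecific binding was defined with 1 µM U69,593. Ten drug concentrations were run twice. Ki = IC50/(1+[L]/Kd).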

Mu-type opioid receptor [2] = biological target: T2, Mu-type opioid receptor (Rattus norvegicus, UniProt P33535); test: In vitro radioligand binding assay, for inhibition of [3H]DAMGO (Tyr-D-Ala-Gly-(Me)-Phe-Gly-ol) binding to Opioid receptor mu 1 in rat brain membranes at highest concentration of 6300 nM tested; type: cell membranes
Procedure, shortened: (§2)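 Rat brain membranes prepared daily: homogenised in ice-cold 10 mM Tris-HCl pH 7.0, centrifuged twice at 30000g for 10 min, resuspended in 50 mM Tris-HCl pH 7.4. Incubation 2 h at 25 °C in 50 mM Tris-HCl pH 7.4 with protease inhibitor cocktail. Nonspecific binding was defined with 20 µM levallorphan. Ten drug concentrations were run twice. Ki = IC50/(1+[L]/Kd).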

[3] = Ki ratio of mu to delta receptor
[4] = biological target: T3, Delta-type opioid receptor (Rattus norvegicus, UniProt P33533); test: In vitro binding affinity to Opioid receptor delta 1 in rat brain membranes by [3H]DADLE (Tyr-D-Ala-Gly-Phe-D-Leu) displacement.; type: cell membranes
Procedure, shortened: (§3)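 [3H]DADLE (2 nM) was bound to daily-prepared rat brain membranes for 2 h at 25 °C in 50 mM Tris-HCl pH 7.4 with 100 mM choline chloride, 3 mM MnCl2, DAMGO to block mu sites, and protease inhibitor cocktail. Nonspecific binding was defined with 20 µM levallorphan. Ten drug concentrations were run twice. Ki from IC50 by Cheng–Prusoff.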

Mu-type opioid receptor [5] = biological target: T2, Mu-type opioid receptor; test: In vitro radioligand binding assay, for inhibition of [3H]DAMGO (Tyr-D-Ala-Gly-(Me)-Phe-Gly-ol) binding to Opioid receptor mu 1 in rat brain membranes at highest concentration of 6800 nM tested; type: cell membranes; procedure, shortened: as §2
[6] = biological target: T1, Kappa-type opioid receptor; test: In vitro radioligand binding assay, for inhibition of [3H]U-69593 binding to Opioid receptor kappa 1, in guinea pig brain membranes, at highest concentration of 7000 nM tested; type: cell membranes; procedure, shortened: as §1
[7] = biological target: T3, Delta-type opioid receptor; test: In vitro radioligand binding assay, for inhibition of [3H]DADLE (Tyr-D-Ala-Gly-Phe-D-Leu) binding to Opioid receptor delta 1, in rat brain membranes at highest concentration of 1700 nM tested; type: cell membranes; procedure, shortened: as §3
[8] = IC50 ratio of mu to delta receptor
Mu-type opioid receptor [9] = biological target: T2, Mu-type opioid receptor; test: In vitro radioligand binding assay, for inhibition of [3H]DAMGO (Tyr-D-Ala-Gly-(Me)-Phe-Gly-ol) binding to Opioid receptor mu 1 in rat brain membranes.; type: cell membranes; procedure, shortened: as §2
Mu-type opioid receptor [10] = biological target: Mu-type opioid receptor (Cavia porcellus, UniProt P97266); test: Agonist activity using strips of guinea pig ileum longitudinal muscle myenteric plexus.; type: functional, tissue-based
Procedure, shortened: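 Longitudinal muscle–myenteric plexus strips from male Hartley guinea pigs (250–500 g) at 1 g tension in Krebs bicarbonate, 37 °C, 95% O2/5% CO2. Transmural stimulation at 0.1 Hz, 0.4 ms pulses, supramaximal voltage. Cumulative agonist doses; % inhibition of contraction height. IC50 by nonlinear least squares.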

[11] = biological target: T1, Kappa-type opioid receptor; test: In vitro radioligand binding assay, for inhibition of [3H]U-69593 binding to Opioid receptor kappa 1, in guinea pig brain membranes.; type: cell membranes; procedure, shortened: as §1
[12] = biological target: Delta-type opioid receptor (Mus musculus, UniProt P32300); test: Agonist activity using electrically induced smooth muscle contraction of mouse vas deferens.; type: functional
Mu-type opioid receptor [13] = biological target: T2, Mu-type opioid receptor; test: In vitro radioligand binding assay, for inhibition of [3H]-DAMGO (Tyr-D-Ala-Gly-(Me)-Phe-Gly-ol) binding to Opioid receptor mu 1 in rat brain membranes at highest concentration of 6600 nM tested; type: cell membranes; procedure, shortened: as §2
Mu-type opioid receptor [14] = biological target: T2, Mu-type opioid receptor; test: In vitro radioligand binding assay, for inhibition of [3H]DAMGO (Tyr-D-Ala-Gly-(Me)-Phe-Gly-ol) binding to Opioid receptor mu 1 in rat brain membranes at highest concentration of 5600 nM tested; type: cell membranes; procedure, shortened: as §2

Mu-type opioid receptor (Cavia porcellus, UniProt P97266), sequence (P97266 whole entry): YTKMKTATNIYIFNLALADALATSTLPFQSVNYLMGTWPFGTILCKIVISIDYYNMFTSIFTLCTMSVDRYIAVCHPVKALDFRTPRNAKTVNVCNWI
T1 sequence (P41144 whole entry): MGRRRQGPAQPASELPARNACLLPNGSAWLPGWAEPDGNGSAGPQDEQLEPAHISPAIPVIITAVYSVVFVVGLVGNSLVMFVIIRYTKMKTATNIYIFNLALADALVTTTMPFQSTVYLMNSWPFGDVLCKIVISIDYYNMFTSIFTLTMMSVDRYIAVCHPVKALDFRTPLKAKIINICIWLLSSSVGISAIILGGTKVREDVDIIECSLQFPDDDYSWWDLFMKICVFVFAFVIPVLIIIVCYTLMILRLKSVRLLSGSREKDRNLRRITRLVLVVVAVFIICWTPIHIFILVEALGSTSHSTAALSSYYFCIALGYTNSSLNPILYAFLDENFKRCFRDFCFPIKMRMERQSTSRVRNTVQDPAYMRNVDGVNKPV
T2 sequence (P33535 whole entry): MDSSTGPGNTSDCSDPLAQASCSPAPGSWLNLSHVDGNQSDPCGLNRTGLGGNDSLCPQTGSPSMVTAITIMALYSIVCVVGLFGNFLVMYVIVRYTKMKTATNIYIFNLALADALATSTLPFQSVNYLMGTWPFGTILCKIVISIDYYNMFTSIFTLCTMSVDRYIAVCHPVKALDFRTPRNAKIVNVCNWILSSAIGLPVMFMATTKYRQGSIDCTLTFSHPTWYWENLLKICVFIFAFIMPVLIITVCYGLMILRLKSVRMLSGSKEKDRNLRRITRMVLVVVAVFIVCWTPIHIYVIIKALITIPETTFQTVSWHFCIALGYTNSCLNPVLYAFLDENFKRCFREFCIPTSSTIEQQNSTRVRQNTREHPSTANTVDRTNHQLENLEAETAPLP
T3 sequence (P33533 whole entry): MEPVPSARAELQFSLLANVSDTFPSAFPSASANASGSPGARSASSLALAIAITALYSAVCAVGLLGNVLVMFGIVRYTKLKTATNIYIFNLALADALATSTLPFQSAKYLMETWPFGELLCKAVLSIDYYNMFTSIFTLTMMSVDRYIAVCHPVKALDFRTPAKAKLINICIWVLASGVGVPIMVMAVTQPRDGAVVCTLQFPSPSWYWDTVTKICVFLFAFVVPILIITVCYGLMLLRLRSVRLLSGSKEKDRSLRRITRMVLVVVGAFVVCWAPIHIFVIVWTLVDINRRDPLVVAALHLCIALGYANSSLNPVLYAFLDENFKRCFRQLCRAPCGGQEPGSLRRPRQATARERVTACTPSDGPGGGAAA
Delta-type opioid receptor (Mus musculus, UniProt P32300), sequence (P32300 whole entry): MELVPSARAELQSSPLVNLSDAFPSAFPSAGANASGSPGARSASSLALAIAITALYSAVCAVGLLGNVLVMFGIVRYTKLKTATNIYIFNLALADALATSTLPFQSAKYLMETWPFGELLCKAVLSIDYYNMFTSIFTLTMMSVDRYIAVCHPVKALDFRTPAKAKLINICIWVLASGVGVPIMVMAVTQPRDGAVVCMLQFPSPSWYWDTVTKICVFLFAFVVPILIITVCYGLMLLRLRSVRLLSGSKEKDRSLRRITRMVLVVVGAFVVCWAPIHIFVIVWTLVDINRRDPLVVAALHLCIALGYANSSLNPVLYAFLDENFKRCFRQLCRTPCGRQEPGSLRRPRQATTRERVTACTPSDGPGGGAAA

## CCN(CC)C(=O)c1ccc(C(c2cccc(OC)c2)C2CCN(C)CC2)cc1 (stereo not drawn)
[1]
  Ki: 10 µM
Mu-type opioid receptor [2]
  Ki: 10 µM
[3]
  Ki ratio: > 15
[4]
  Ki: 0.328 µM

## CCN(CC)C(=O)c1ccc(C(c2ccccc2)N2CCNCC2)cc1 (stereo not drawn)
Mu-type opioid receptor [5]
  Ki: 10 µM
[3]
  Ki ratio: > 1400
[4]
  Ki: 0.00485 µM

## CCN(CC)C(=O)c1ccc(C(c2ccccc2)N2CCOCC2)cc1 (stereo not drawn)
[6]
  Ki: 10 µM
Mu-type opioid receptor [5]
  Ki: 10 µM
[7]
  Ki: 3 µM
[3]
  Ki ratio: > 4

## C=CCN1CCN(C(c2ccc(C(=O)N(CC)CC)cc2)c2cccc(OC)c2)CC1 (stereo not drawn)
[8]
  Ratio: 610
Mu-type opioid receptor [9]
  Ki: 10 µM
[3]
  Ki ratio: > 230
[4]
  Ki: 0.027 µM
Mu-type opioid receptor [10]
  IC50: 20.3 µM
[11]
  Ki: 10 µM
[12]
  IC50: 0.0331 µM

## C=CCN1CCC(C(c2ccc(C(=O)N(CC)CC)cc2)c2cccc(OC)c2)CC1 (stereo not drawn)
[1]
  Ki: 10 µM
Mu-type opioid receptor [2]
  Ki: 10 µM
[3]
  Ki ratio: > 200
[4]
  Ki: 0.027 µM

## CCN(CC)C(=O)c1ccc(C(c2cccc(OC)c2)N(C)CCN(C)C)cc1 (stereo not drawn)
[1]
  Ki: 10 µM
Mu-type opioid receptor [5]
  Ki: 10 µM
[3]
  Ki ratio: > 20
[4]
  Ki: 0.248 µM

## C=CCN1C[C@H](C)N([C@H](c2ccc(C(=O)N(CC)CC)cc2)c2cccc(OC)c2)C[C@H]1C [SNC-80]
Mu-type opioid receptor [9]
  Ki: 3.97 µM
[11]
  Ki: 11.7 µM

## CCN(CC)C(=O)c1ccc(C(NCCN(C)C)c2cccc(OC)c2)cc1 (stereo not drawn)
[1]
  Ki: 10 µM
Mu-type opioid receptor [5]
  Ki: 10 µM
[3]
  Ki ratio: > 10
[4]
  Ki: 0.622 µM

## C=CCN1C[C@H](C)N([C@@H](c2ccccc2)c2ccc(C(=O)N(CC)CC)cc2)C[C@H]1C
[8]
  Ratio: 813
Mu-type opioid receptor [9]
  Ki: 3 µM
[3]
  Ki ratio: > 3600
[4]
  Ki: 0.0005 µM
[11]
  Ki: 3 µM

## CCN(CC)C(=O)c1ccc(C(c2ccccc2)N2CCCCC2)cc1 (stereo not drawn)
[6]
  Ki: 10 µM
Mu-type opioid receptor [5]
  Ki: 10 µM
[7]
  Ki: 3 µM
[3]
  Ki ratio: > 4

## CCCN1CCN(C(c2ccccc2)c2ccc(C(=O)N(CC)CC)cc2)CC1 (stereo not drawn)
[6]
  Ki: 10 µM
Mu-type opioid receptor [5]
  Ki: 10 µM
[3]
  Ki ratio: > 150
[4]
  Ki: 0.0442 µM

## CCN(CC)C(=O)c1ccc(C(OCCN(C)C)c2cccc(OC)c2)cc1 (stereo not drawn)
[1]
  Ki: 10 µM
Mu-type opioid receptor [5]
  Ki: 10 µM
[3]
  Ki ratio: > 20
[4]
  Ki: 0.258 µM

## CCN(CC)C(=O)c1ccc(C(c2cccc(OC)c2)C2CCNCC2)cc1 (stereo not drawn)
[1]
  Ki: 10 µM
Mu-type opioid receptor [2]
  Ki: 10 µM
[3]
  Ki ratio: > 300
[4]
  Ki: 0.02 µM

## CCN(CC)C(=O)c1ccc(C(=C2CCN(Cc3ccccc3)CC2)c2cccc(OC)c2)cc1
Mu-type opioid receptor [2]
  Ki: 10 µM
[3]
  Ki ratio: > 500
[4]
  Ki: 0.012 µM
[11]
  Ki: 7.65 µM

## CCN(CC)C(=O)c1ccc(C(c2ccccc2)N2CCN(Cc3ccccc3)CC2)cc1 (stereo not drawn)
[8]
  Ratio: 382
[6]
  Ki: 2 µM
Mu-type opioid receptor [5]
  Ki: 10 µM
[3]
  Ki ratio: > 4500
[4]
  Ki: 0.00148 µM
Mu-type opioid receptor [10]
  IC50: 9.85 µM
[12]
  IC50: 0.0257 µM

## C=CCN1CCN(C(c2ccccc2)c2ccc(C(=O)N(CC)CC)cc2)CC1 (stereo not drawn)
[3]
  Ki ratio: > 600
[4]
  Ki: 0.0105 µM
Mu-type opioid receptor [13]
  Ki: 10 µM

## CCN(CC)C(=O)c1ccc(C(=C2CCNCC2)c2cccc(OC)c2)cc1
[1]
  Ki: 10 µM
[8]
  Ratio: 220
Mu-type opioid receptor [2]
  Ki: 10 µM
[3]
  Ki ratio: > 1200
[4]
  Ki: 0.005 µM
Mu-type opioid receptor [10]
  IC50: 27.7 µM
[12]
  IC50: 0.125 µM

## CCN(CC)C(=O)c1ccc(C(c2ccccc2)N2CCN(C)CC2)cc1 (stereo not drawn)
[6]
  Ki: 10 µM
[3]
  Ki ratio: > 130
[4]
  Ki: 0.0432 µM
Mu-type opioid receptor [14]
  Ki: 10 µM
